Screening results: PubChem, SRMLSC
The entries come from a sample that favours hits as a whole.
HCT116 PTEN-null – PTEN-deleted cell growth suppression; HCT116 PTEN-null viability, CellTiter-Glo, 60 h; active compounds read low; 140,000 compounds, 1.2% hits; viability, % at 10 µM; AID 827;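 active = viability at or below a set limit, 4 SD under the median of all tested compounds, cut at about 3.7% in these data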;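 note: PTEN knockout HCT116 line with beta catenin targeted HCT116 as companion control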
HUVEC prolif 384 – inhibitors of human endothelial cell proliferation | HUVEC proliferation, CellTiter-Glo luminescence, 72 h; active compounds read low | viability, % at 10 µM (by protocol) | 86,000 compounds, 1.1% hits | AID 648;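 active = viability at or below 30%; inactive = viability above 30%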;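 note: 100% = median luminescence of DMSO-only cell control wells on each plate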
HCT116 bCat-KO – beta-catenin-lacking colon tumor cell growth suppression | viability, % at 10 µM | HCT116 beta-catenin knockout viability, CellTiter-Glo, 60 h; active compounds read low | 140,000 compounds, 1.5% hits;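 active = viability at or under a set limit, the compound median less 4 SD, cut at about 6% in these data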;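 note: 0% = Hyamine 1622 control at 20 µM and 100% = untreated cell control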
Lung fibro prol – blocks proliferation of human lung fibroblasts. LL 47 human lung fibroblast viability, ATP luminescence; active compounds read low. viability, % at 10 µM. 85,000 compounds, 1.1% hits. AID 719;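 active = viability at or below 50% in the single dose screen; inactive = viability above 50%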;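 note: compound exposure lasted 72 h before the ATP readout; 100% = median luminescence of untreated cell-only wells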
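Times – overnight cell rest, 72 h compound treatment at 37 °C · Test system – human lung fibroblast line LL 47, low passage · Amount – 1,150 cells in each well · Controls – cell-only wells, no compound · Doses – 0.1% DMSO in all compound wells · Measured by – CellTiter-Glo luminescence · Buffer or medium – IMEM plus 15% FBS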
H69AR inhibit – growth inhibitors of human H69AR lung tumor cells; viability, % at 10 µM; AID 598; H69AR lung tumor viability, ATP luminescence, 72 h; active compounds read low; 85,000 compounds, 6% hits;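 active = viability at or below 40%; inactive = viability above 40%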;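 note: multidrug resistant small cell line overexpressing MRP-1 efflux transporter; 100% = mean luminescence of untreated control wells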
* hit, by the source's call; x = no result given.

SMILES	HCT116 PTEN-null	HUVEC prolif 384	HCT116 bCat-KO	Lung fibro prol	H69AR inhibit
NC(=O)c1ccccc1NC(=O)NC1CCCCC1	93.8	97.5	92.8	110.6	91.3
COc1ccccc1N1CCN(C(=O)c2cc(-c3ccc(C)cc3)on2)CC1	87.5	105.6	84.6	104.8	96.2
CCOC(=O)c1[nH]c(C)c(/C(O)=C2\C(=O)C(=O)N(CCN(C)C)C2c2ccc(C)o2)c1C (stereo not drawn)	35.4	75.3	31.8	96.6	19.4*
Cc1cc(/C=C2\SC(=Nc3ccc(F)cc3)NC2=O)c(C)n1-c1ccc(S(N)(=O)=O)cc1	2.8*	x	9.7	x	x
COc1ccc(-c2[nH]ncc2-c2ccc3c(c2)OCCO3)c(O)c1	79.8	x	85.9	x	x
O=C(CSc1nnc(-c2ccccc2O)o1)Oc1ccc(OCc2ccccc2)cc1	68.9	49.6	77.0	69.7	27.0*
Cc1ccccc1Cc1c(C)nc2c(C(=O)NCc3ccc4c(c3)OCO4)cnn2c1C	72.7	70.8	84.9	95.8	29.4*
Cn1c(=O)[nH]c(=O)c2c1nc1n2CCCN1CCc1ccccc1	97.9	91.5	88.4	95.3	85.8
Cc1ccc(C(=O)N(CC(=O)NC2CCCC2)Cc2cccs2)s1	101.7	98.1	94.3	89.1	86.6
COc1ccc(S(=O)(=O)Cc2ccc(C(=O)N3CCN(c4cccc(C)c4)C(C)C3)o2)cc1 (stereo not drawn)	21.3	49.7	23.1	55.8	25.2*
Cc1ccc(C)c(S(=O)(=O)NCc2ccc(C(=O)N3CCC(Cc4ccccc4)CC3)cc2)c1	63.5	60.4	81.9	99.0	35.7*
CCCCCCCCCC(=O)N/N=C(\C)c1cccnc1	93.8	105.9	90.7	91.0	90.2
CCN1/C(=C2\C(=O)N(c3ccccc3)N=C2C)C=Cc2cc(C)ccc21	91.2	x	92.9	x	x
O=C(NCCc1ccccc1)c1ccnc(/C=N/O)c1	104.3	98.7	99.0	108.6	95.0
Cc1sc2nc(C3CC3)nc(NCCNS(=O)(=O)c3ccccc3)c2c1C	83.2	78.6	86.6	90.6	21.9*
COc1cc2c(cc1NS(=O)(=O)N1CCCC1)oc1ccccc12	91.7	70.9	81.0	94.3	69.0
CC(=O)OCCNc1cc(SCc2ccco2)c2nonc2c1[N+](=O)[O-]	1.0*	x	1.1*	x	x
O=C(Cn1nnc(-c2ccccc2NC(=O)c2ccco2)n1)NC1CCCCC1	76.8	95.2	92.7	88.3	81.9
CN(C)c1ccc(NC(=O)c2cccc(N3C(=O)C4C5C=CC(C5)C4C3=O)c2)cc1 (stereo not drawn)	89.0	101.2	86.1	109.0	86.9
Cn1c(CCNC(=O)c2cccs2)n[nH]c1=S	105.3	x	93.4	x	x
COc1cc(C2Nc3cccc4cccc(c34)N2)ccc1OC(C)=O	93.7	74.6	88.9	108.4	x
CCOC(=O)CC(=O)CSc1nc2ccc(C)cc2cc1C#N	24.8	100.1	30.8	96.2	3.2*
CC(=O)c1ccc(CCCCCCCCCC(=O)O)s1	91.4	92.1	85.5	97.0	75.8
COC(=O)NNC(=O)c1cccc(C)c1	95.6	x	97.9	x	x
COC(=O)c1nn(-c2ccccc2)nc1-c1nn(-c2ccccc2)nc1C(=O)OC	84.0	88.4	89.7	91.1	25.9*
SMILES	HCT116 PTEN-null	HUVEC prolif 384	HCT116 bCat-KO	Lung fibro prol	H69AR inhibit
FC(F)(F)c1cccc(Oc2nc(-c3ccccc3)nnc2C(F)(F)F)c1	95.6	x	96.3	x	x
O=C(CCCCCNC(=O)c1ccccc1)N/N=C/c1ccc(O)cc1O	94.7	x	91.0	x	x
O=C(C1CCCCN1S(=O)(=O)c1ccccc1)N1CCN(C(c2ccccc2)c2ccccc2)CC1 (stereo not drawn)	65.0	79.1	71.2	88.5	72.4
Cc1ccc2nc(N(CCCN(C)C)C(=O)CCc3ccccc3)sc2c1	1.5*	x	2.4*	x	x
Cn1c2ccccc2c(=O)c2c(=O)n(C3CCCCC3)c(-c3cccs3)nc21	13.9	53.6	24.8	40.6*	34.2*
CCc1cc2cc3c(cc2nc1SCC(=O)N1CCN(C(=O)c2ccco2)CC1)OCO3	96.3	86.0	97.8	92.7	41.0
Cc1ccc(NCC(=O)N/N=C\c2ccc([N+](=O)[O-])o2)cc1	9.2	x	5.8*	x	x
COc1ccc(CN=C(C)c2c(C(F)(F)F)[nH]n(-c3nc4ccccc4s3)c2=O)cc1	37.6	22.3*	32.8	101.1	12.5*
COc1ccccc1S(=O)(=O)Cc1ccc(C(=O)N2CCN(c3cccc(Cl)c3)CC2)o1	20.6	59.2	25.9	64.0	9.4*
COc1cccc(-c2nnc3sc(-c4ccc(C)cc4)nn23)c1	48.0	x	49.6	x	x
Cn1c(C(=O)N2CCCC(C(=O)NCCCSC3CCCCC3)C2)cc2sccc21 (stereo not drawn)	67.1	71.1	70.9	93.8	29.1*
CC(C)CNC(=O)c1cc2nc3c(c(C(F)(F)F)n2n1)CCc1ccccc1-3	98.4	125.3	111.5	107.2	78.2
Cc1ccccc1OCCNC(=O)/C=C/c1ccc([N+](=O)[O-])cc1	102.5	x	97.8	x	x
COc1ccc(/C=C2\COc3ccccc3C2=O)cc1OC	1.1*	x	1.6*	x	x
COc1cccc(-c2cc(C(=O)N3CCN(c4ncccn4)CC3)c3ccccc3n2)c1	27.4	58.1	32.3	98.9	18.9*
O=C(/C=C/c1ccccc1)c1ccc2c3c(cccc13)CC2	1.8*	x	1.4*	x	x
COc1c(F)c(F)c(C(=O)Nc2ccc(N3CCN(Cc4ccccc4)CC3)cc2)c(F)c1F	73.2	21.9*	69.6	90.9	51.8
Cc1ccc(NC(=O)c2ccco2)cc1NC(=O)CSc1nnc(-c2cccs2)n1C	87.0	94.2	87.2	104.8	91.0
CCOC(=O)c1ccc(NC2=CC(=O)C(=O)c3ccccc32)cc1	8.2	5.4*	1.4*	3.9*	95.5
CN(O)/C=c1/ccc2c(n1)C(=O)C=CC=2	15.3	94.5	21.6	110.2	36.7*
Cc1nc(SCC(=O)OCc2ccccc2)c2c(=O)n(C)c(=O)n(C)c2n1	97.2	99.2	88.5	106.0	106.3
Cc1ccc(N2CCN(CCc3nc4cc(NC(=O)c5ccco5)ccc4n3C)CC2)cc1	66.2	95.6	64.7	97.2	6.6*
O=C(COC(=O)c1c2c(nc3ccccc13)CCCC2)Nc1ccc2c(c1)OCO2	23.5	68.1	36.9	102.5	36.4*
COc1cc(CC(=O)OCC(=O)c2ccc3c(c2)OCCO3)cc(OC)c1OC	12.1	37.6	14.9	53.0	33.3*
CCOC(=O)Cc1csc(NC(=O)c2ccc(Cl)nc2)n1	53.3	82.8	60.6	96.3	28.7*
O=C(NNC(=O)c1ccco1)c1ccccc1	89.1	x	92.8	x	x
Cc1cc(NC(=O)c2cnn3c(C(F)F)cc(-c4ccccc4)nc23)no1	82.7	76.5	94.9	89.6	24.6*
CC(=O)Nc1ccc(NC(=O)C(C)OC(=O)CN(C)S(=O)(=O)c2ccc(Cl)cc2)cc1 (stereo not drawn)	88.7	x	87.7	x	x
